According to ChEMBL document CHEMBL3286203, “Reactive oxygen species (ROS) inducible DNA cross-linking agents and their effect on cancer cells and normal lymphocytes” (J Med Chem, 2014):
Activity calls are given as the source filed them. No cut-off for these calls is given here.

Columns and labels:
UACC-62 = experiment: Cytotoxicity against human UACC62 cells assessed as growth inhibition at 10 uM after 48 hrs by SRB assay; assay type: functional, cell-based
In short: (§1)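 NCI-60 DTP human tumour line screen. Cells grown in RPMI 1640 with 5% fetal bovine serum and 2 mM L-glutamine, plated at 5000–40 000 cells/well according to doubling time. Single dose of 10 μM for 48 h at 37 °C, 5% CO2, 95% air, 100% humidity, two plates per line. Read-out is growth percent.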

SR = experiment: Cytotoxicity against human SR cells assessed as growth inhibition at 10 uM after 48 hrs by SRB assay; assay type: functional, cell-based; in short: as §1
HCC 2998 = experiment: Cytotoxicity against human HCC2998 cells assessed as growth inhibition at 10 uM after 48 hrs by SRB assay; assay type: functional, cell-based
In short: (§2)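 NCI DTP 60-cell-line screen run at the NCI. Cells were grown in RPMI 1640 with 5% FBS and 2 mM L-glutamine. They were seeded at 5000–40 000 cells/well depending on doubling time and grown in two plates per line. Each was exposed to a single 10 μM dose for 48 h at 37 °C, 5% CO2, 95% air, 100% humidity. Read-out was percent growth.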

U-251 = experiment: Cytotoxicity against human U251 cells assessed as growth inhibition at 10 uM after 48 hrs by SRB assay; assay type: functional, cell-based; in short: as §1
K562 = experiment: Cytotoxicity against human K562 cells assessed as growth inhibition at 10 uM after 48 hrs by SRB assay; assay type: functional, cell-based; in short: as §2
SF-539 = experiment: Cytotoxicity against human SF539 cells assessed as growth inhibition at 10 uM after 48 hrs by SRB assay; assay type: functional, cell-based
In short: (§3)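 Single-dose screen run by the NCI Developmental Therapeutics Program (NCI-60). Cells were grown in RPMI 1640 with 5% fetal bovine serum and 2 mM L-glutamine. They were plated at 5000–40 000 cells/well, depending on doubling time. Each line was run in two plates and exposed to 10 μM drug for 48 h at 37 °C, 5% CO2, 100% humidity. Read-out was growth percent.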

HL-60(TB) = experiment: Cytotoxicity against human HL-60(TB) cells assessed as growth inhibition at 10 uM after 48 hrs by SRB assay; assay type: functional, cell-based; in short: as §2
MOLT-4 = experiment: Cytotoxicity against human MOLT4 cells assessed as growth inhibition at 10 uM after 48 hrs by SRB assay; assay type: functional, cell-based; in short: as §3
SN12C = experiment: Cytotoxicity against human SN12C cells assessed as growth inhibition at 10 uM after 48 hrs by SRB assay; assay type: functional, cell-based; in short: as §1
M14 = experiment: Cytotoxicity against human M14 cells assessed as growth inhibition at 10 uM after 48 hrs by SRB assay; assay type: functional, cell-based; in short: as §2
Malme-3M = experiment: Cytotoxicity against human MALME-3M cells assessed as growth inhibition at 10 uM after 48 hrs by SRB assay; assay type: functional, cell-based; in short: as §2
HOP-92 = experiment: Cytotoxicity against human HOP92 cells assessed as growth inhibition at 10 uM after 48 hrs by SRB assay; assay type: functional, cell-based; in short: as §2
MDA-MB-435 = experiment: Cytotoxicity against human MDA-MB-435 cells assessed as growth inhibition at 10 uM after 48 hrs by SRB assay; assay type: functional, cell-based; in short: as §3
LOX IMVI = experiment: Cytotoxicity against human LOXIMVI cells assessed as growth inhibition at 10 uM after 48 hrs by SRB assay; assay type: functional, cell-based; in short: as §2
KM12 = experiment: Cytotoxicity against human KM12 cells assessed as growth inhibition at 10 uM after 48 hrs by SRB assay; assay type: functional, cell-based; in short: as §2
EKVX = experiment: Cytotoxicity against human EKVX cells assessed as growth inhibition at 10 uM after 48 hrs by SRB assay; assay type: functional, cell-based; in short: as §2
UO-31 = experiment: Cytotoxicity against human UO31 cells assessed as growth inhibition at 10 uM after 48 hrs by SRB assay; assay type: functional, cell-based; in short: as §1
NCI-H23 = experiment: Cytotoxicity against human NCI-H23 cells assessed as growth inhibition at 10 uM after 48 hrs by SRB assay; assay type: functional, cell-based; in short: as §3
[1] = Induction of [32P]-labeled 49-mer oligonucleotide duplex DNA 12 with GNC sequence at terminus (unknown origin) interstrand cross-linking at 1 mM after 16 hrs by PAGE in presence of H2O2
In short: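 32P-labelled 12a (1.0 μM) annealed with 1.5 equiv of 12b in 10 mM potassium phosphate pH 7 / 100 mM NaCl (65 °C for 3 min, then slow cooling). Duplex incubated with compound (final 1 μM–5 mM), with or without H2O2, in NaCl and potassium phosphate pH 8 at room temperature for 16 h. Quenched in formamide; 20% denaturing PAGE.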

IGROV-1 = experiment: Cytotoxicity against human IGROV1 cells assessed as growth inhibition at 10 uM after 48 hrs by SRB assay; assay type: functional, cell-based; in short: as §2
NCI-H522 = experiment: Cytotoxicity against human NCI-H522 cells assessed as growth inhibition at 10 uM after 48 hrs by SRB assay; assay type: functional, cell-based; in short: as §3
SK-MEL-28 = experiment: Cytotoxicity against human SK-MEL-28 cells assessed as growth inhibition at 10 uM after 48 hrs by SRB assay; assay type: functional, cell-based; in short: as §3
MDA-MB-468 = experiment: Cytotoxicity against human MDA-MB-468 cells assessed as growth inhibition at 10 uM after 48 hrs by SRB assay; assay type: functional, cell-based; in short: as §3
RXF 393 = experiment: Cytotoxicity against human RXF393 cells assessed as growth inhibition at 10 uM after 48 hrs by SRB assay; assay type: functional, cell-based; in short: as §3
UACC-257 = experiment: Cytotoxicity against human UACC257 cells assessed as growth inhibition at 10 uM after 48 hrs by SRB assay; assay type: functional, cell-based; in short: as §1
OVCAR-4 = experiment: Cytotoxicity against human OVCAR4 cells assessed as growth inhibition at 10 uM after 48 hrs by SRB assay; assay type: functional, cell-based; in short: as §3
SF-295 = experiment: Cytotoxicity against human SF295 cells assessed as growth inhibition at 10 uM after 48 hrs by SRB assay; assay type: functional, cell-based; in short: as §3
MDA-MB-231 = experiment: Cytotoxicity against human MDA-MB-231 cells assessed as growth inhibition at 10 uM after 48 hrs by SRB assay; assay type: functional, cell-based; in short: as §3
ACHN = experiment: Cytotoxicity against human ACHN cells assessed as growth inhibition at 10 uM after 48 hrs by SRB assay; assay type: functional, cell-based; in short: as §2
BT-549 = experiment: Cytotoxicity against human BT549 cells assessed as growth inhibition at 10 uM after 48 hrs by SRB assay; assay type: functional, cell-based; in short: as §2
HCT-116 = experiment: Cytotoxicity against human HCT116 cells assessed as growth inhibition at 10 uM after 48 hrs by SRB assay; assay type: functional, cell-based; in short: as §2
HT-29 = experiment: Cytotoxicity against human HT-29 cells assessed as growth inhibition at 10 uM after 48 hrs by SRB assay; assay type: functional, cell-based; in short: as §2
CCRF-CEM = experiment: Cytotoxicity against human CCRF-CEM cells assessed as growth inhibition at 10 uM after 48 hrs by SRB assay; assay type: functional, cell-based; in short: as §2
OVCAR-8 = experiment: Cytotoxicity against human OVCAR8 cells assessed as growth inhibition at 10 uM after 48 hrs by SRB assay; assay type: functional, cell-based; in short: as §3
HOP-62 = experiment: Cytotoxicity against human HOP62 cells assessed as growth inhibition at 10 uM after 48 hrs by SRB assay; assay type: functional, cell-based; in short: as §2
SK-OV-3 = experiment: Cytotoxicity against human SKOV3 cells assessed as growth inhibition at 10 uM after 48 hrs by SRB assay; assay type: functional, cell-based; in short: as §3
786-0 = experiment: Cytotoxicity against human 786-0 cells assessed as growth inhibition at 10 uM after 48 hrs by SRB assay; assay type: functional, cell-based; in short: as §2

| Compound | growth inhibition (GI) (UACC-62) | growth inhibition (GI) (SR) | growth inhibition (GI) (HCC 2998) | growth inhibition (GI) (U-251) | growth inhibition (GI) (K562) | growth inhibition (GI) (SF-539) | growth inhibition (GI) (HL-60(TB)) | growth inhibition (GI) (MOLT-4) | growth inhibition (GI) (SN12C) | growth inhibition (GI) (M14) | growth inhibition (GI) (Malme-3M) | growth inhibition (GI) (HOP-92) | growth inhibition (GI) (MDA-MB-435) | growth inhibition (GI) (LOX IMVI) | growth inhibition (GI) (KM12) | growth inhibition (GI) (EKVX) | growth inhibition (GI) (UO-31) | growth inhibition (GI) (NCI-H23) | Activity [1] | growth inhibition (GI) (IGROV-1) | also measured |
| --- | --- | --- | --- | --- | --- | --- | --- | --- | --- | --- | --- | --- | --- | --- | --- | --- | --- | --- | --- | --- | --- |
| CC1(C)OB(c2ccc(COC(=O)N(CCCl)CCCl)cc2)OC1(C)C | inactive | inactive | inactive | inactive | inactive | inactive | inactive | inactive | inactive | inactive | inactive | inactive | inactive | inactive | inactive | inactive | inactive | inactive | inactive | inactive | growth inhibition (GI) (NCI-H522): inactive; growth inhibition (GI) (SK-MEL-28): inactive; growth inhibition (GI) (MDA-MB-468): inactive; growth inhibition (GI) (RXF 393): inactive; growth inhibition (GI) (UACC-257): inactive; growth inhibition (GI) (OVCAR-4): inactive; growth inhibition (GI) (SF-295): inactive; growth inhibition (GI) (MDA-MB-231): inactive; growth inhibition (GI) (ACHN): inactive; growth inhibition (GI) (BT-549): inactive; growth inhibition (GI) (HCT-116): inactive; growth inhibition (GI) (HT-29): inactive; growth inhibition (GI) (CCRF-CEM): inactive; growth inhibition (GI) (OVCAR-8): inactive; growth inhibition (GI) (HOP-62): inactive; growth inhibition (GI) (SK-OV-3): inactive; growth inhibition (GI) (786-0): inactive |
| CC1(C)OB(c2ccc(N(CCCl)CCCl)cc2)OC1(C)C | Active | Active | Active | Active | Active | Active | Active | Active | Active | Active | Active | Active | Active | Active | Active | Active | Active | Active | 37% | Active | growth inhibition (GI) (NCI-H522): Active; growth inhibition (GI) (SK-MEL-28): Active; growth inhibition (GI) (MDA-MB-468): Active; growth inhibition (GI) (RXF 393): Active; growth inhibition (GI) (UACC-257): Active; growth inhibition (GI) (OVCAR-4): Active; growth inhibition (GI) (SF-295): Active; growth inhibition (GI) (MDA-MB-231): Active; growth inhibition (GI) (ACHN): Active; growth inhibition (GI) (BT-549): Active; growth inhibition (GI) (HCT-116): Active; growth inhibition (GI) (HT-29): Active; growth inhibition (GI) (CCRF-CEM): Active; growth inhibition (GI) (OVCAR-8): Active; growth inhibition (GI) (HOP-62): Active; growth inhibition (GI) (SK-OV-3): Active; growth inhibition (GI) (786-0): Active |
| CC1(C)OB(c2ccc(N(CCCl)CCOS(C)(=O)=O)cc2)OC1(C)C | Active | Active | Active | Active | Active | Active | Active | Active | Active | Active | Active | Active | Active | Active | Active | Active | Active | Active | 37% | Active | growth inhibition (GI) (NCI-H522): Active; growth inhibition (GI) (SK-MEL-28): Active; growth inhibition (GI) (MDA-MB-468): Active; growth inhibition (GI) (RXF 393): Active; growth inhibition (GI) (UACC-257): Active; growth inhibition (GI) (OVCAR-4): Active; growth inhibition (GI) (SF-295): Active; growth inhibition (GI) (MDA-MB-231): Active; growth inhibition (GI) (ACHN): Active; growth inhibition (GI) (BT-549): Active; growth inhibition (GI) (HCT-116): Active; growth inhibition (GI) (HT-29): Active; growth inhibition (GI) (CCRF-CEM): Active; growth inhibition (GI) (OVCAR-8): Active; growth inhibition (GI) (HOP-62): Active; growth inhibition (GI) (SK-OV-3): Active; growth inhibition (GI) (786-0): Active |
| CC1(C)OB(c2ccc(N(CCBr)CCOS(C)(=O)=O)cc2)OC1(C)C | Active | Active | Active | Active | Active | Active | Active | Active | Active | Active | Active | Active | Active | Active | Active | Active | Active | Active | 37% | Active | growth inhibition (GI) (NCI-H522): Active; growth inhibition (GI) (SK-MEL-28): Active; growth inhibition (GI) (MDA-MB-468): Active; growth inhibition (GI) (RXF 393): Active; growth inhibition (GI) (UACC-257): Active; growth inhibition (GI) (OVCAR-4): Active; growth inhibition (GI) (SF-295): Active; growth inhibition (GI) (MDA-MB-231): Active; growth inhibition (GI) (ACHN): Active; growth inhibition (GI) (BT-549): Active; growth inhibition (GI) (HCT-116): Active; growth inhibition (GI) (HT-29): Active; growth inhibition (GI) (CCRF-CEM): Active; growth inhibition (GI) (OVCAR-8): Active; growth inhibition (GI) (HOP-62): Active; growth inhibition (GI) (SK-OV-3): Active; growth inhibition (GI) (786-0): Active |
